Compounds with a hit are over-represented: about 5.7% of the library has one in this group of screens.
Calb FLC: affects C. albicans growth with fluconazole | C. albicans CaCi-2 (fluconazole-resistant clinical isolate) + fluconazole, Alamar Blue growth, 48 h | growth inhibition, % (test concentration not listed) | 300,000 compounds, 0.57% hits;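 active means growth inhibition above about 58% in most replicates, limit read from the data, passing the limit was not always enough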;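 further: all wells also contain fluconazole at 8 µg/ml as a sub-toxic cotreatment; 0% = median of DMSO wells and 100% = median of geldanamycin control wells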
T cruzi inh: blocks replication of Trypanosoma cruzi; T. cruzi beta-gal in NIH3T3, luminescence, 90 h; 300,000 compounds, 1.4% hits; AID 1885; inhibition, % (concentration not given with the values);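 active means mean inhibition across valid replicates above about 55%, limit read from the data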;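 further: signal also drops with host cell toxicity which is not excluded here; 0% = plate median of DMSO wells and 100% = zero luminescence signal; higher percent means less beta-gal luminescence so fewer parasites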
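System: Mouse NIH/3T3 fibroblasts infected with β-gal-expressing T. cruzi Tulahuen C4 | Quantity: NIH/3T3 cells, 5,000 per well | Reagent: 5000 reporter trypomastigotes per well | Dosing: Compound pinned at 50 nL/well, DMSO | Schedule: 3 h host attachment, then at least 90 h co-culture | Detection: GalScreen luminescence, 60 min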
Beta apoptosis: blocks beta cell apoptosis. INS-1E cytokine-induced death, ATP luminescence, 48 h; percent of positive-control rescue, neutral wells zero. 300,000 compounds, 0.8% hits. AID 435005. protection from apoptosis, % (test concentration not listed);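 active means Every replicate reaches about 75%, or at least half do and their mean reaches it too, limit read from the data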;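 further: 0% = cytokine-treated negative control wells and 100% = positive control rescue; higher means more ATP so stronger rescue from cytokine killing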
CSC inhib: blocks cancer stem cells. cancer stem cell-like cells viability, luminescence. inhibition, % at 7.5 µM. 300,000 compounds, 1.1% hits; in the data active means inhibition above about 75%; tested in HMLE shEcad cells
Mdm2 MdmX PPI: human Mdm2/MdmX binding inhibition; O15151+Q00987; SaOS-2 split-luciferase Mdm2/MdmX complementation, luminescence; inhibition, % at 8 µM; 330,000 compounds, 3% hits; AID 485346;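 active means inhibition of at least 50% at 8 µM in the primary screen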
Target sequence (O15151 whole entry, looked up): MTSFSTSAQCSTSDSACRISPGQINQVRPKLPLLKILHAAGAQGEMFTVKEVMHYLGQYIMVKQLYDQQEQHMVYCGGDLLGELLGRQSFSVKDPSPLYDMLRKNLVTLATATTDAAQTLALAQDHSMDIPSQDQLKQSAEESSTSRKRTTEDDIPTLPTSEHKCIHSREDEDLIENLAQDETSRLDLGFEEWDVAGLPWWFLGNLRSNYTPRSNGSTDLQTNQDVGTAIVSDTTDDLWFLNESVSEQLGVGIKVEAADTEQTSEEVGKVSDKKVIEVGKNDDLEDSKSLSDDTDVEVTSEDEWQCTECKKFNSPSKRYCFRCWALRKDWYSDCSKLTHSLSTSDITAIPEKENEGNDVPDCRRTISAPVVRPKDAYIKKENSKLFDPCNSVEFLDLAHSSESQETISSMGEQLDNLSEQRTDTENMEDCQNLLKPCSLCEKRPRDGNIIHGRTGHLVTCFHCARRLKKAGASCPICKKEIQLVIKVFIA
Target sequence (Q00987 whole entry, looked up): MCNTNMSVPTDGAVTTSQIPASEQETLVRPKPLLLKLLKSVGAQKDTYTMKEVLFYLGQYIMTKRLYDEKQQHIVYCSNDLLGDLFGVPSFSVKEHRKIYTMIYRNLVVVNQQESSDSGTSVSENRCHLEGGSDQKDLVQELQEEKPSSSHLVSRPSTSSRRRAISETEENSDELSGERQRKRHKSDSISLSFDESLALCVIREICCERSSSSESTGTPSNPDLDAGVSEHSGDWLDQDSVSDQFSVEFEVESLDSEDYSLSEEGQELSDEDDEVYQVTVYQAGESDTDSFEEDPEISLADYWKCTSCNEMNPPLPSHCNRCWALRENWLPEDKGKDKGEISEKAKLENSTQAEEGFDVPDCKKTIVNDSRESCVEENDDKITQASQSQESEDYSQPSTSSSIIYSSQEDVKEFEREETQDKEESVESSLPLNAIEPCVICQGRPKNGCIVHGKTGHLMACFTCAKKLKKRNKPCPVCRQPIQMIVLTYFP
SKKanGAS inh: blocks kanamycin growth of S. pyogenes SKKanGAS strain. BacTiter-Glo, 6 h. inhibition, % at 7.5 µM. AID 1662. 300,000 compounds, 1.3% hits;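 active means mean replicate score, as percent of positive control median, at least 50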;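 further: strain carries kanamycin resistance gene driven by streptokinase promoter and grows in 40 µg/ml kanamycin; loss of luminescence reflects streptokinase promoter inhibition or plain growth inhibition; 0% = median of DMSO wells and 100% = positive control at its reference dose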
Mdm2 MdmX conf: confirmation of human Mdm2/MdmX interaction inhibitors. inhibition, % at 8 µM. 10,000 compounds, 55% hits. Mdm2-MdmX binding, luminescent assay. shares compounds with Mdm2 MdmX PPI; in the data active means inhibition above about 40%
FLuc counter: counter-screen for Mdm2/MdmX inhibitors: full-length luciferase; shares compounds with Mdm2 MdmX PPI; SaOS-2 full-length luciferase counterscreen, luminescence; inhibition, % at 8 µM; 6,200 compounds, 77% hits; AID 504607;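 active means mean inhibition at 8 µM reaching about 37%, which flags the compound as non-specific, limit read from the data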;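 further: p53-null SaOS-2 cells with luciferase driven by a doxycycline-inducible promoter; compound on cells about two nights before reading with doxycycline added after day one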
Starred values were filed as active, the others as inactive.

CCN(C[C@H]1N[C@@](Cc2ccccc2)(C(=O)OC)[C@H]2C(=O)N(Cc3ccccc3)C(=O)[C@@H]12)C(=O)Nc1ccc(Cl)cc1 was read as Beta apoptosis 18.5, CSC inhib 61.4, Mdm2 MdmX PPI 66.5*, Mdm2 MdmX conf 47.9* and FLuc counter 55.6*.
For Cc1ccc2c(c1)c1c(n2CC(O)Cn2c(C)nc3ccccc32)/C(=N\O)CCC1 (stereo unspecified) the results were Calb FLC -19.0, T cruzi inh 30.4, Beta apoptosis 1.2, CSC inhib 38.7, Mdm2 MdmX PPI 59.5*, SKKanGAS inh 14.6 and Mdm2 MdmX conf 6.0.
Cc1ccc(-c2[nH][nH]c(=O)c(=O)c2N=Nc2ccccc2)cc1 was read as Calb FLC -3.2, T cruzi inh -1.1, Beta apoptosis 7.8, CSC inhib 3.4, Mdm2 MdmX PPI 60.9*, SKKanGAS inh -0.3 and Mdm2 MdmX conf -2.3.
For O=C(Nc1ccccc1[N+](=O)[O-])C1=C(O)CCn2c1nc1ccccc12 the results were Calb FLC -1.8, T cruzi inh 6.5, Beta apoptosis 22.8, CSC inhib 2.5, Mdm2 MdmX PPI 70.7*, SKKanGAS inh 5.0 and Mdm2 MdmX conf 18.1.
Cc1cc(C)cc(Nc2nc(-c3ccc(S(=O)(=O)N4CCCC4)cc3)cs2)c1 was read as Calb FLC 4.6, T cruzi inh 13.5, Beta apoptosis 5.1, CSC inhib 15.1, Mdm2 MdmX PPI 59.3*, SKKanGAS inh 7.1, Mdm2 MdmX conf 58.5* and FLuc counter 42.0*.
`Cc1ccc(NC(=O)c2cccs2)cc1S(=O)(=O)Nc1cccc(Cl)c1` gave Calb FLC 39.3, T cruzi inh 12.1, Beta apoptosis 2.5, CSC inhib 28.9, Mdm2 MdmX PPI 26.8 and SKKanGAS inh 42.1.
For N#C/C(=C(/O)c1ccco1)c1nc2ccccc2s1 the results were Calb FLC 5.9, T cruzi inh -15.5, Beta apoptosis 0.2, CSC inhib 12.0, Mdm2 MdmX PPI -5.6 and SKKanGAS inh 1.7.
Screening CN(c1ccc(F)cc1)S(=O)(=O)c1ccc(Cl)c(C(=O)Nc2ccncc2)c1 returned Calb FLC 4.4, T cruzi inh 20.1, Beta apoptosis 39.2, CSC inhib -15.3, Mdm2 MdmX PPI 52.2*, SKKanGAS inh -3.3 and Mdm2 MdmX conf 28.1.
Screening Cc1cc2cc(CN(Cc3ccco3)S(=O)(=O)c3c(C)ccc4nsnc34)c(=O)[nH]c2cc1C returned Calb FLC 1.3, T cruzi inh 53.2, Beta apoptosis -2.7, CSC inhib 18.8, Mdm2 MdmX PPI 60.5*, SKKanGAS inh 5.8, Mdm2 MdmX conf 54.1* and FLuc counter 54.0*.
Screening C#CCOc1ccccc1/C=N/NC(=O)c1ccccc1OCc1ccccc1 returned Calb FLC -4.1, T cruzi inh 35.1, Beta apoptosis 1.9, CSC inhib -9.9, Mdm2 MdmX PPI 11.0 and SKKanGAS inh 6.8.
For COc1cc(/C=N/Nc2nc(-c3ccc(S(=O)(=O)N(C)C)cc3)cs2)ccc1O the results were Calb FLC -6.2, T cruzi inh -1.1, Beta apoptosis 6.9, CSC inhib 65.7, Mdm2 MdmX PPI 82.4*, SKKanGAS inh 17.9, Mdm2 MdmX conf 56.4* and FLuc counter 81.3*.
Screening CN(CCOc1ccccc1)C(=O)CCc1c[nH]c2ccccc12 returned Calb FLC -2.3, T cruzi inh 4.6, Beta apoptosis -4.7, CSC inhib -1.2, Mdm2 MdmX PPI 11.4 and SKKanGAS inh -1.3.
`CCOC(=O)C1CCCN(CC(=O)Nc2nccs2)C1` (stereo unspecified) gave Calb FLC -1.7, T cruzi inh -3.2, Beta apoptosis -2.5, CSC inhib 0.7, Mdm2 MdmX PPI 13.8 and SKKanGAS inh -2.0.
Screening COc1cccc(/C=C2\SC(=S)N(CCC(=O)NNC(=O)c3ccccc3OC)C2=O)c1 returned Calb FLC 0.5, T cruzi inh -8.0, Beta apoptosis -5.2, CSC inhib 12.2, Mdm2 MdmX PPI 8.1 and SKKanGAS inh 9.9.
For COc1cccc(NC(=O)CN(C)C(=O)[C@@H]2CCCN2C(=O)c2cccs2)c1 the results were Beta apoptosis -8.1, CSC inhib 16.4 and Mdm2 MdmX PPI 2.7.
For Cc1ccc(C(=O)N2CCCC(N(C)Cc3ccccc3)C2)s1 (stereo unspecified) the results were Calb FLC 6.7, T cruzi inh 20.1, Beta apoptosis -10.1, CSC inhib -5.8, Mdm2 MdmX PPI 2.4 and SKKanGAS inh -3.0.
For Cc1c(CCOC(=O)CC23CC4CC(CC(C)(C4)C2)C3)sc[n+]1CC(=O)c1ccccc1 the results were Calb FLC -12.8, T cruzi inh 48.0, Beta apoptosis 24.4, CSC inhib 99.6*, Mdm2 MdmX PPI 53.7*, SKKanGAS inh 13.0 and Mdm2 MdmX conf 13.6.
N/C(=N\OC(=O)N1CCOCC1)c1ccc(Cl)cc1 was read as Calb FLC -11.8, T cruzi inh 29.0, Beta apoptosis -1.4, CSC inhib -1.6, Mdm2 MdmX PPI 91.9*, SKKanGAS inh -7.0, Mdm2 MdmX conf 60.6* and FLuc counter 147.5*.
For NS(=O)(=O)c1ccc(CNC(=O)CSc2nc3ccc(Cl)cc3[nH]2)cc1 the results were Calb FLC -5.8, T cruzi inh 5.4, Beta apoptosis -7.4, CSC inhib -0.7, Mdm2 MdmX PPI 2.9 and SKKanGAS inh -16.3.
For Nc1c(Cl)cc(-c2csc(N3CCCC3c3nc4cc(Cl)c(N5CCCCC5)cc4n3CCCO)n2)cc1Cl (stereo unspecified) the results were Calb FLC -8.0, T cruzi inh 7.7, Beta apoptosis -0.2, CSC inhib -5.2, Mdm2 MdmX PPI 84.9*, SKKanGAS inh 14.5 and Mdm2 MdmX conf 21.8.
COc1ccccc1C1CC(c2c(-c3ccccc3)c3cc(Cl)ccc3[nH]c2=O)=NN1S(C)(=O)=O (stereo unspecified) was read as Beta apoptosis 17.7, CSC inhib 9.7 and Mdm2 MdmX PPI 37.4.
For CCC1(c2ccccc2)NC(=O)N(CC(=O)Nc2cc(S(=O)(=O)N3CCCCCC3)ccc2OC)C1=O (stereo unspecified) the results were Calb FLC 16.7, T cruzi inh 29.2, Beta apoptosis 6.9, CSC inhib 3.1, Mdm2 MdmX PPI 51.3*, SKKanGAS inh 22.0, Mdm2 MdmX conf 42.6* and FLuc counter 78.4*.
`CC1CCN(CCOc2cccc(Br)c2)CC1` gave Calb FLC -24.5, T cruzi inh 4.9, Beta apoptosis 2.3, CSC inhib 17.5, Mdm2 MdmX PPI -4.4 and SKKanGAS inh -0.6.
Screening O=C(/C=C/c1cccs1)N1CCC2(CC1)Oc1ccc(Cl)cc1C(=O)C21CC(c2cccnc2)=NO1 (stereo unspecified) returned Calb FLC 38.2, T cruzi inh 15.1, Beta apoptosis 13.9, CSC inhib 45.2, Mdm2 MdmX PPI 67.3*, SKKanGAS inh 36.6 and Mdm2 MdmX conf 27.1.
For CCCNC(=O)c1ccc(COc2ccc(CCC)cc2OC)o1 the results were Calb FLC -8.0, T cruzi inh 0.6, Mdm2 MdmX PPI 9.6 and SKKanGAS inh 1.7.

Source: PubChem
